# Measurements from ChEMBL document CHEMBL3352109, “Synthesis and antifungal activity of substituted salicylaldehyde hydrazones, hydrazides and sulfohydrazides” (Bioorg Med Chem, 2014).
# Calls of active or inactive are those of the source. The rule behind the calls is not given here.
# Columns and labels:
# [1] = system: Candida albicans; test: Antifungal activity against Candida albicans ATCC 10231 by NCCLS method; format: functional
# Outline: (§1)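 Broth dilution per NCCLS yeast reference method, in HEPES-buffered RPMI with 1% DMSO. MIC80 is the lowest concentration giving more than 80% growth inhibition versus positive (no-drug) controls. Read by visual scoring, not absorbance. Highest level tested 125 µg/mL.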
# [2] = system: Nakaseomyces glabratus; test: Antifungal activity against Candida glabrata ATCC 48435 by NCCLS method; format: functional; outline: as §1
# [3] = system: Vero; test: Cytotoxicity against african green monkey Vero cells assessed as reduction in cell viability at 100 times MIC80 after 24 hrs by CellTiter 96 non-radioactive cell proliferation assay; format: cell-based; conditions: chlorocebus sabaeus
# Outline: (§2)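 Cells exposed for 24 h at 37 °C, 5% CO2, to compound diluted in medium at the antifungal MIC and at 5, 10 and 100× MIC. Tetrazolium dye added for 1–4 h, then stop solution for 1 h at room temperature. Formazan read at 570 nm. Viability is the drug-well/no-drug (1% DMSO) control absorbance ratio, with control set to 100%. 0.1% saponin served as the death control. Triplicates, mean ± SD.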
# [4] = system: HepG2; test: Cytotoxicity against human HepG2 cells assessed as reduction in cell viability at 100 times MIC80 after 24 hrs by CellTiter 96 non-radioactive cell proliferation assay; format: cell-based; conditions: hepg2, 24 h; outline: as §2
# [5] = system: Candida albicans; test: Antifungal activity against Candida albicans ATCC 10231 at 125 ug/ml by NCCLS method; format: functional, organism-based
# [6] = system: Nakaseomyces glabratus; test: Antifungal activity against Candida glabrata ATCC 48435 at 125 ug/ml by NCCLS method; format: functional, organism-based
# [7] = system: Vero; test: Cytotoxicity against african green monkey Vero cells assessed as reduction in cell viability at MIC80 after 24 hrs by CellTiter 96 non-radioactive cell proliferation assay relative to control; format: cell-based; conditions: chlorocebus sabaeus; outline: as §2
# [8] = system: Vero (Chlorocebus sabaeus); test: Cytotoxicity against African green monkey Vero cells assessed as reduction in cell viability at MIC80 after 24 hrs by CellTiter 96 non-radioactive cell proliferation assay
structure (smiles),measurement,setting,value
O=C(N/N=C/c1ccccc1O)c1ccc([N+](=O)[O-])cc1,MIC80,[1],0.5 µg/mL
same,MIC80,[2],0.5 µg/mL
same,Activity,[3],Non-toxic
same,Activity,[4],Non-toxic
COc1ccc(O)c(/C=N/NS(=O)(=O)c2ccc(Br)cc2)c1,Activity,[5],inactive
same,Activity,[6],inactive
Cc1ccc(O)c(/C=N/NC(=O)c2ccccc2)c1,MIC80,[1],1 µg/mL
same,MIC80,[2],1 µg/mL
same,Activity,[7],20%
same,Activity,[8],20%
O=[N+]([O-])c1ccc(O)c(/C=N/NS(=O)(=O)c2ccccc2)c1,Activity,[5],inactive
same,Activity,[6],inactive
O=S(=O)(N/N=C/c1cc(Br)ccc1O)c1ccc(Br)cc1,Activity,[5],inactive
same,Activity,[6],inactive
COc1ccc(O)c(/C=N/NS(=O)(=O)c2ccccc2)c1,Activity,[5],inactive
same,Activity,[6],inactive
COc1ccc(S(=O)(=O)N/N=C/c2cc(C)ccc2O)cc1,Activity,[5],inactive
same,Activity,[6],inactive
O=[N+]([O-])c1ccc(O)c(/C=N/NS(=O)(=O)c2ccc3ccccc3c2)c1,Activity,[5],inactive
same,Activity,[6],inactive
Cc1ccc(O)c(/C=N/NS(=O)(=O)c2ccc3ccccc3c2)c1,Activity,[5],inactive
same,Activity,[6],inactive
O=S(=O)(N/N=C/c1cc(Cl)ccc1O)c1ccc2ccccc2c1,Activity,[5],inactive
same,Activity,[6],inactive
O=[N+]([O-])c1ccc(S(=O)(=O)N/N=C/c2cc(Cl)ccc2O)cc1,Activity,[5],inactive
same,Activity,[6],inactive
Cc1ccc(S(=O)(=O)N/N=C/c2cc([N+](=O)[O-])ccc2O)cc1,Activity,[5],inactive
same,Activity,[6],inactive
Cc1ccc(S(=O)(=O)N/N=C/c2cc(C)ccc2O)cc1,Activity,[5],inactive
same,Activity,[6],inactive
COc1ccc(O)c(/C=N/NS(=O)(=O)c2ccc3ccccc3c2)c1,Activity,[5],inactive
same,Activity,[6],inactive
O=S(=O)(N/N=C/c1ccccc1O)c1ccc(Br)cc1,Activity,[5],inactive
same,Activity,[6],inactive
Cc1ccc(O)c(/C=N/NS(=O)(=O)c2ccc([N+](=O)[O-])cc2)c1,Activity,[5],inactive
same,Activity,[6],inactive
O=[N+]([O-])c1ccc(O)c(/C=N/NS(=O)(=O)c2ccc(Br)cc2)c1,Activity,[5],inactive
same,Activity,[6],inactive
Cc1ccc(S(=O)(=O)N/N=C/c2ccccc2O)cc1,MIC80,[2],inactive
same,Activity,[5],inactive
same,Activity,[6],inactive
O=[N+]([O-])c1cc(/C=N/Nc2ccccc2)c(O)c([N+](=O)[O-])c1,MIC80,[1],2 µg/mL
same,MIC80,[2],4 µg/mL
same,Activity,[3],Non-toxic
same,Activity,[4],Non-toxic
O=S(=O)(N/N=C/c1cc(Br)ccc1O)c1ccccc1,Activity,[5],inactive
same,Activity,[6],inactive
O=[N+]([O-])c1ccc(S(=O)(=O)N/N=C/c2ccccc2O)cc1,Activity,[5],inactive
same,Activity,[6],inactive
O=Cc1ccc(/C=N/Nc2ccc([N+](=O)[O-])cc2[N+](=O)[O-])cc1,MIC80,[1],inactive
same,MIC80,[2],inactive
COc1ccc(O)c(/C=N/Nc2ccccc2)c1,MIC80,[1],31 µg/mL
same,MIC80,[2],31 µg/mL
COc1ccc(S(=O)(=O)N/N=C/c2cc([N+](=O)[O-])ccc2O)cc1,Activity,[5],inactive
same,Activity,[6],inactive
N/N=C/c1ccccc1O,MIC80,[1],16 µg/mL
same,MIC80,[2],4 µg/mL
same,Activity,[3],Non-toxic
same,Activity,[4],Non-toxic
O=C(N/N=C/c1cc(Cl)ccc1O)c1ccc(O)cc1,MIC80,[1],inactive
same,MIC80,[2],62 µg/mL
O=C(N/N=C/c1cc(Br)cc(Br)c1O)c1ccc([N+](=O)[O-])cc1,MIC80,[1],1 µg/mL
same,MIC80,[2],125 µg/mL
O=[N+]([O-])c1ccc(N/N=C/c2cc(Cl)cc(Cl)c2O)cc1,MIC80,[1],inactive
same,MIC80,[2],62 µg/mL
O=[N+]([O-])c1ccc(N/N=C/c2cccc(Br)c2O)cc1,MIC80,[1],inactive
same,MIC80,[2],inactive
O=C(N/N=C/c1ccccc1O)c1ccc(O)cc1,MIC80,[1],inactive
same,MIC80,[2],4 µg/mL
Cc1ccc(O)c(/C=N/NC(=O)c2ccc([N+](=O)[O-])cc2)c1,MIC80,[1],0.5 µg/mL
same,MIC80,[2],0.125 µg/mL
same,Activity,[7],20%
same,Activity,[8],20%
O=C(N/N=C/c1ccc(O)cc1O)c1ccccc1,MIC80,[1],31 µg/mL
same,MIC80,[2],1 µg/mL
O=[N+]([O-])c1ccc(N/N=C/c2cc(Br)ccc2O)cc1,MIC80,[1],inactive
same,MIC80,[2],inactive
Oc1c(Cl)cc(Cl)cc1/C=N/Nc1ccccc1,MIC80,[1],125 µg/mL
same,MIC80,[2],125 µg/mL
Cc1ccc(S(=O)(=O)N/N=C/c2cc(Cl)ccc2O)cc1,Activity,[5],inactive
same,Activity,[6],inactive
O=S(=O)(N/N=C/c1cc(Cl)ccc1O)c1ccc(Br)cc1,Activity,[5],inactive
same,Activity,[6],inactive
CC(C)(C)c1cccc(/C=N/N)c1O,MIC80,[1],125 µg/mL
same,MIC80,[2],62 µg/mL
O=S(=O)(N/N=C/c1ccccc1O)c1ccc2ccccc2c1,Activity,[5],inactive
same,Activity,[6],inactive
O=C(N/N=C/c1ccc(/C=N/NC(=O)c2ccccc2)cc1)c1ccccc1,MIC80,[1],inactive
same,MIC80,[2],inactive
Cc1ccc(O)c(/C=N/NS(=O)(=O)c2ccc(Br)cc2)c1,Activity,[5],inactive
same,Activity,[6],inactive
Oc1ccccc1/C=N/Nc1ccccc1,MIC80,[1],16 µg/mL
same,MIC80,[2],16 µg/mL
COc1ccc(S(=O)(=O)N/N=C/c2cc(Br)ccc2O)cc1,Activity,[5],inactive
same,Activity,[6],inactive
Oc1ccc(Br)cc1/C=N/Nc1ccccc1,MIC80,[1],31 µg/mL
same,MIC80,[2],31 µg/mL
Cc1ccc(C)c(N/N=C/c2ccccc2O)c1,MIC80,[1],inactive
same,MIC80,[2],inactive
O=C(N/N=C/c1cccc(Br)c1O)c1ccccc1,MIC80,[1],4 µg/mL
same,MIC80,[2],2 µg/mL
CC(C)(C)c1cccc(/C=N/NC(=O)c2ccccc2)c1O,MIC80,[1],inactive
same,MIC80,[2],inactive
COc1ccc(S(=O)(=O)N/N=C/c2ccccc2O)cc1,Activity,[5],inactive
same,Activity,[6],inactive
O=[N+]([O-])c1ccc(N/N=C/c2ccccc2O)cc1,MIC80,[1],125 µg/mL
same,MIC80,[2],4 µg/mL
Cc1ccc(S(=O)(=O)N/N=C/c2cc(Br)ccc2O)cc1,Activity,[5],inactive
same,Activity,[6],inactive
O=C(N/N=C/c1ccccc1O)c1ccccc1 [SALICYLALDEHYDE BENZOYL HYDRAZONE],MIC80,[1],2 µg/mL
same,MIC80,[2],1 µg/mL
CC(C)(C)c1cccc(/C=N/Nc2ccccc2)c1O,MIC80,[1],inactive
same,MIC80,[2],inactive
O=[N+]([O-])c1ccc(S(=O)(=O)N/N=C/c2cc(Br)ccc2O)cc1,Activity,[5],inactive
same,Activity,[6],inactive
O=C(N/N=C/c1cc(Br)ccc1O)c1ccccc1O,MIC80,[1],8 µg/mL
same,MIC80,[2],62 µg/mL
O=S(=O)(N/N=C/c1cc(Br)ccc1O)c1ccc2ccccc2c1,Activity,[5],inactive
same,Activity,[6],inactive
Cc1ccc(O)c(/C=N/Nc2ccccc2)c1,MIC80,[1],62 µg/mL
same,MIC80,[2],8 µg/mL
O=S(=O)(N/N=C/c1cc(Cl)ccc1O)c1ccccc1,Activity,[5],inactive
same,Activity,[6],inactive
O=C(N/N=C/c1cc(Cl)ccc1O)c1ccccc1,MIC80,[1],0.5 µg/mL
same,MIC80,[2],0.5 µg/mL
same,Activity,[3],Non-toxic
same,Activity,[4],Non-toxic
Cc1ccc(O)c(/C=N/NC(=O)c2ccccc2O)c1,MIC80,[1],16 µg/mL
same,MIC80,[2],inactive
O=S(=O)(N/N=C/c1ccccc1O)c1ccccc1,MIC80,[2],125 µg/mL
same,Activity,[5],inactive
same,Activity,[6],inactive
O=[N+]([O-])c1ccc(N/N=C/c2ccccc2O)c([N+](=O)[O-])c1,MIC80,[1],inactive
same,MIC80,[2],inactive
O=[N+]([O-])c1ccc(S(=O)(=O)N/N=C/c2cc([N+](=O)[O-])ccc2O)cc1,Activity,[5],inactive
same,Activity,[6],inactive
N/N=C/c1cc(Br)cc(Br)c1O,MIC80,[1],16 µg/mL
same,MIC80,[2],8 µg/mL
Cc1ccc(O)c(/C=N/NS(=O)(=O)c2ccccc2)c1,Activity,[5],inactive
same,Activity,[6],inactive
Oc1ccccc1/C=N/N=C/c1ccccc1O,MIC80,[1],inactive
same,MIC80,[2],inactive
COc1ccc(O)c(/C=N/NS(=O)(=O)c2ccc([N+](=O)[O-])cc2)c1,Activity,[5],inactive
same,Activity,[6],inactive
COc1ccc(S(=O)(=O)N/N=C/c2cc(Cl)ccc2O)cc1,Activity,[5],inactive
same,Activity,[6],inactive
O=C(N/N=C/c1cc(Br)ccc1O)c1ccc([N+](=O)[O-])cc1,MIC80,[1],1 µg/mL
same,MIC80,[2],2 µg/mL
O=C(N/N=C/c1cc(Cl)ccc1O)c1ccc([N+](=O)[O-])cc1,MIC80,[1],16 µg/mL
same,MIC80,[2],62 µg/mL
COc1ccc(O)c(/C=N/NS(=O)(=O)c2ccc(C)cc2)c1,Activity,[5],inactive
same,Activity,[6],inactive
CC(C)(C)c1cccc(/C=N/Nc2ccc([N+](=O)[O-])cc2)c1O,MIC80,[1],inactive
same,MIC80,[2],inactive
CC(C)(C)c1cccc(/C=N/NC(=O)c2ccc([N+](=O)[O-])cc2)c1O,MIC80,[1],31 µg/mL
same,MIC80,[2],125 µg/mL
